Laboratory results taken from ChEMBL document CHEMBL1806473, “Structure-based optimization of click-based histone deacetylase inhibitors” (Eur J Med Chem, 2011).

Tests used:
HOP-62 = assay: Cytotoxicity against human HOP62 cells; type: cell-based
Method in brief: (§1)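 Tested in the NCI in vitro disease-oriented human tumour cell line screen, with screening performed by NCI. Growth was read by SRB signal over the drug incubation period at five concentrations: 100, 10, 1.0, 0.1 and 0.01 μM. GI50 is the concentration that reduces growth of treated cells to half that of control cells.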

OVCAR-4 = assay: Antiproliferative activity against human OVCAR4 cells by SRB assay; type: functional
Method in brief: (§2)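 Tested in the NCI in vitro human tumor cell line screen, run by the National Cancer Institute. Each compound was given at five concentrations (100, 10, 1.0, 0.1 and 0.01 μM). GI50 is the drug concentration that reduces growth of treated cells to half that of control cells during drug incubation, judged from the SRB signal.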

NCI-H522 [1] = assay: Cytotoxicity against human NCI-H522 cells; type: cell-based; method in brief: as §1
HL-60(TB) = assay: Cytotoxicity against human HL-60(TB) cells; type: cell-based
MOLT-4 = assay: Antiproliferative activity against human MOLT4 cells by SRB assay; type: functional; method in brief: as §2
EKVX [2] = assay: Antiproliferative activity against human EKVX cells by SRB assay; type: functional; method in brief: as §2
EKVX [3] = assay: Cytotoxicity against human EKVX cells; type: cell-based; method in brief: as §1
MDA-MB-435 = assay: Antiproliferative activity against human MDA-MB-435 cells by SRB assay; type: functional; method in brief: as §2
PC-3 = assay: Cytotoxicity against human PC3 cells; type: cell-based
OVCAR-3 = assay: Cytotoxicity against human OVCAR3 cells; type: cell-based; method in brief: as §1
CAKI-1 [4] = assay: Antiproliferative activity against human Caki1 cells by SRB assay; type: functional; method in brief: as §2
Histone deacetylase = assay: Inhibition of HDAC in human HeLa cells using Ac-Arg-Gly-Lys(Ac)-AMC as fluorescent substrate after 20 mins by fluorescence assay; type: cell-based
MDA-MB-231 [5] = assay: Antiproliferative activity against human MDA-MB-231 cells by SRB assay; type: functional; method in brief: as §2
KM12 [6] = assay: Antiproliferative activity against human KM12 cells by SRB assay; type: functional; method in brief: as §2
SK-OV-3 = assay: Cytotoxicity against human SKOV3 cells; type: cell-based
SK-MEL-28 [7] = assay: Antiproliferative activity against human SK-MEL-28 cells by SRB assay; type: functional; method in brief: as §2
SNB-19 [8] = assay: Antiproliferative activity against human SNB19 cells by SRB assay; type: functional; method in brief: as §2
SN12C = assay: Cytotoxicity against human SN12C cells; type: cell-based
Method in brief: (§3)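 Screened by NCI in its in vitro disease-oriented human tumour cell line panel. Compounds tested at five concentrations (100, 10, 1.0, 0.1 and 0.01 μM). Growth read by sulforhodamine B (SRB) signal. GI50 is the concentration reducing growth of treated cells to half that of control cells during the drug incubation.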

NCI-H23 [9] = assay: Cytotoxicity against human NCI-H23 cells; type: cell-based
LOX IMVI = assay: Antiproliferative activity against human LOXIMVI cells by SRB assay; type: functional; method in brief: as §2
SF-295 = assay: Antiproliferative activity against human SF295 cells by SRB assay; type: functional; method in brief: as §2
HT-29 = assay: Cytotoxicity against human HT-29 cells; type: cell-based; method in brief: as §1
CAKI-1 [10] = assay: Cytotoxicity against human Caki1 cells; type: cell-based
RPMI-8226 = assay: Cytotoxicity against human RPMI8226 cells; type: cell-based; method in brief: as §1
NCI-H322M = assay: Antiproliferative activity against human NCI-H322M cells by SRB assay; type: functional; method in brief: as §2
SK-MEL-28 [11] = assay: Cytotoxicity against human SK-MEL-28 cells; type: cell-based
786-0 [12] = assay: Cytotoxicity against human 786-0 cells; type: cell-based
CCRF-CEM = assay: Cytotoxicity against human CCRF-CEM cells; type: cell-based
UACC-62 = assay: Antiproliferative activity against human UACC62 cells by SRB assay; type: functional
Method in brief: (§4)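 Cell growth was tested in the NIH in vitro disease-oriented human tumor cell line screen, which NCI ran for these compounds. Compounds were tested at five concentrations (100, 10, 1.0, 0.1 and 0.01 μM), and growth was read by SRB signal. GI50 is the drug concentration that reduces growth of treated cells to half that of control cells during drug incubation.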

RXF 393 = assay: Antiproliferative activity against human RXF393 cells by SRB assay; type: functional; method in brief: as §2
MCF7 = assay: Cytotoxicity against human MCF7 cells; type: cell-based
HCT-15 [13] = assay: Cytotoxicity against human HCT15 cells; type: cell-based; method in brief: as §1
OVCAR-8 [14] = assay: Antiproliferative activity against human OVCAR8 cells by SRB assay; type: functional; method in brief: as §2
SF-268 = assay: Cytotoxicity against human SF268 cells; type: cell-based; method in brief: as §1
TK-10 [15] = assay: Cytotoxicity against human TK10 cells; type: cell-based; method in brief: as §3
IGROV-1 = assay: Antiproliferative activity against human IGROV1 cells by SRB assay; type: functional; method in brief: as §2
UACC-257 [16] = assay: Antiproliferative activity against human UACC257 cells by SRB assay; type: functional; method in brief: as §4
[17] = Cytotoxicity against human Hs 578T cells; type: cell-based
SW-620 = assay: Antiproliferative activity against human SW620 cells by SRB assay; type: functional; method in brief: as §4
UO-31 = assay: Cytotoxicity against human UO31 cells; type: cell-based; method in brief: as §3
A498 [18] = assay: Antiproliferative activity against human A498 cells by SRB assay; type: functional; method in brief: as §2
SK-MEL-2 = assay: Cytotoxicity against human SK-MEL-2 cells; type: cell-based; method in brief: as §1
SK-MEL-5 = assay: Cytotoxicity against human SK-MEL-5 cells; type: cell-based
DU-145 = assay: Antiproliferative activity against human DU145 cells by SRB assay; type: functional; method in brief: as §2
MDA-MB-231 [19] = assay: Cytotoxicity against human MDA-MB-231 cells; type: functional; method in brief: as §1
UACC-257 [20] = assay: Cytotoxicity against human UACC257 cells; type: cell-based; method in brief: as §3
SNB-19 [21] = assay: Cytotoxicity against human SNB19 cells; type: cell-based; method in brief: as §3
TK-10 [22] = assay: Antiproliferative activity against human TK10 cells by SRB assay; type: functional; method in brief: as §4
HCT-15 [23] = assay: Antiproliferative activity against human HCT15 cells by SRB assay; type: functional; method in brief: as §2
OVCAR-8 [24] = assay: Cytotoxicity against human OVCAR8 cells; type: cell-based
NCI-H522 [25] = assay: Antiproliferative activity against human NCI-H522 cells by SRB assay; type: functional; method in brief: as §2
A498 [26] = assay: Cytotoxicity against human A498 cells; type: cell-based
KM12 [27] = assay: Cytotoxicity against human KM12 cells; type: cell-based
786-0 [28] = assay: Antiproliferative activity against human 786-0 cells by SRB assay; type: functional; method in brief: as §2
NCI-H226 = assay: Antiproliferative activity against human NCI-H226 cells by SRB assay; type: functional; method in brief: as §2
SF-539 = assay: Antiproliferative activity against human SF539 cells by SRB assay; type: functional; method in brief: as §2
COLO 205 = assay: Antiproliferative activity against human COLO205 cells by SRB assay; type: functional; method in brief: as §2
Malme-3M = assay: Antiproliferative activity against human MALME-3M cells by SRB assay; type: functional; method in brief: as §2
NCI-H23 [29] = assay: Antiproliferative activity against human NCI-H23 cells by SRB assay; type: functional; method in brief: as §2

Structure (SMILES): CC(C)C(/C=C/c1ccccc1)n1cc(/C=C/C(=O)NO)nn1 (centres undefined)
- LC50 (HOP-62): 23400 nM
- GI50 (OVCAR-4): 4060 nM
- LC50 (NCI-H522 [1]): 8480 nM
- LC50 (HL-60(TB)): > 100000 nM
- GI50 (MOLT-4): 427 nM
- GI50 (EKVX [2]): 1810 nM
- LC50 (EKVX [3]): > 100000 nM
- GI50 (MDA-MB-435): 719 nM
- LC50 (PC-3): 46500 nM
- LC50 (OVCAR-3): 22100 nM
- GI50 (CAKI-1 [4]): 487 nM
- IC50 (Histone deacetylase): 22 nM
- GI50 (MDA-MB-231 [5]): 1970 nM
- GI50 (KM12 [6]): 1220 nM
- LC50 (SK-OV-3): 27800 nM
- GI50 (SK-MEL-28 [7]): 1590 nM
- GI50 (SNB-19 [8]): 2410 nM
- LC50 (SN12C): > 100000 nM
- LC50 (NCI-H23 [9]): 12600 nM
- GI50 (LOX IMVI): 1180 nM
- GI50 (SF-295): 1470 nM
- LC50 (HT-29): > 100000 nM
- LC50 (CAKI-1 [10]): 6300 nM
- LC50 (RPMI-8226): > 100000 nM
- GI50 (NCI-H322M): 1360 nM
- LC50 (SK-MEL-28 [11]): 44900 nM
- LC50 (786-0 [12]): 6740 nM
- LC50 (CCRF-CEM): > 100000 nM
- GI50 (UACC-62): 642 nM
- GI50 (RXF 393): 1190 nM
- LC50 (MCF7): > 100000 nM
- LC50 (HCT-15 [13]): > 100000 nM
- GI50 (OVCAR-8 [14]): 816 nM
- LC50 (SF-268): 29700 nM
- LC50 (TK-10 [15]): > 100000 nM
- GI50 (IGROV-1): 1080 nM
- GI50 (UACC-257 [16]): 3120 nM
- LC50 [17]: > 100000 nM
- GI50 (SW-620): 649 nM
- LC50 (UO-31): 40900 nM
- GI50 (A498 [18]): 1510 nM
- LC50 (SK-MEL-2): > 100000 nM
- LC50 (SK-MEL-5): 5170 nM
- GI50 (DU-145): 1090 nM
- LC50 (MDA-MB-231 [19]): 73400 nM
- LC50 (UACC-257 [20]): 88300 nM
- LC50 (SNB-19 [21]): 66600 nM
- GI50 (TK-10 [22]): 531 nM
- GI50 (HCT-15 [23]): 2900 nM
- LC50 (OVCAR-8 [24]): > 100000 nM
- GI50 (NCI-H522 [25]): 582 nM
- LC50 (A498 [26]): 8630 nM
- LC50 (KM12 [27]): 9530 nM
- GI50 (786-0 [28]): 1590 nM
- GI50 (NCI-H226): 2380 nM
- GI50 (SF-539): 1190 nM
- GI50 (COLO 205): 932 nM
- GI50 (Malme-3M): 311 nM
- GI50 (NCI-H23 [29]): 1640 nM
